How the values were obtained:
[1] = molecular target: T1, UCHL5 (Homo sapiens, UniProt Q9Y5K5); assay: in vitro DUB assay with purified UCHL5 and Ub-rhodamine 110; assay type: biochemical
T1 sequence (Q9Y5K5 1-329): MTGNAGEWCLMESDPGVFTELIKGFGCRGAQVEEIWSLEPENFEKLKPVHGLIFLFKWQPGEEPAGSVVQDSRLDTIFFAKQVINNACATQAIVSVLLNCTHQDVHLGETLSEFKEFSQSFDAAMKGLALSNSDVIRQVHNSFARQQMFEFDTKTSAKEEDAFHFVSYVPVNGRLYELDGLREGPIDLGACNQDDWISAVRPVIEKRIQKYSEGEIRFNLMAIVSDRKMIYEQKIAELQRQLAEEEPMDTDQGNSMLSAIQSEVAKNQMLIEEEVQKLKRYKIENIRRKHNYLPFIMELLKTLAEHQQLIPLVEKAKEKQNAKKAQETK

[2] = molecular target: T1, UCHL5; assay type: biochemical; details: MDA-MB-231 lysate pre-incubated 30 min, Ub-VS 1 μM
Outline: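 Lysate (20 μg protein) was pre-incubated with test compound at RT, then Ub-VS was added for 11 min at RT. After SDS quench and 12% SDS-PAGE, blots were probed for UCHL5 band shift and β-actin. Two independent experiments were run.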

Structure (SMILES)	improved potency versus TAB1 ([1]; TAB2 vs TAB1)	concentrations inhibiting UCHL5/Ub-VS conjugation [2] [µM]	improvement of IC50 compared to TA ([1]; TAA1 vs TA)
Nc1ccc(-c2cn(Cc3cc(C(=O)O)cc(-c4cccc(C(=O)O)c4)c3)nn2)cc1 [TAB2]	ca. 2.5 fold	25 to 50	
CC(C(=O)O)c1ccc(C(=O)c2cccc(-c3ccccc3C(=O)O)c2)s1 (stereo not drawn) [TAA1]			ca. 33 fold

Reference: paper PMC7880549 (Bioorganic & medicinal chemistry, 2020)
